Screens: PubChem BioAssay, The Scripps Research Institute Molecular Screening Center
A selection: hits, their analogues and other compounds. The true share with any hit is near 2.2%.
NR2F2 inh: NR2F2 transcriptional activity inhibitors, primary screen, cell-based, luciferase reporter, HEK293T, luminescence | COUP transcription factor 2 (Homo sapiens), P24468 | inhibition, % at 8.6 µM | HEK293T NGFI-A luciferase reporter | 370,000 tested, 0.7% active;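 active means inhibition above a per-plate cutoff, mean inhibition of test wells between control levels plus 3 SD, cut at about 38% in these data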;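 further: cells cotransfected with COUP-TFII expression vector driving the NGFI-A reporter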
Target sequence (P24468 whole entry, looked up): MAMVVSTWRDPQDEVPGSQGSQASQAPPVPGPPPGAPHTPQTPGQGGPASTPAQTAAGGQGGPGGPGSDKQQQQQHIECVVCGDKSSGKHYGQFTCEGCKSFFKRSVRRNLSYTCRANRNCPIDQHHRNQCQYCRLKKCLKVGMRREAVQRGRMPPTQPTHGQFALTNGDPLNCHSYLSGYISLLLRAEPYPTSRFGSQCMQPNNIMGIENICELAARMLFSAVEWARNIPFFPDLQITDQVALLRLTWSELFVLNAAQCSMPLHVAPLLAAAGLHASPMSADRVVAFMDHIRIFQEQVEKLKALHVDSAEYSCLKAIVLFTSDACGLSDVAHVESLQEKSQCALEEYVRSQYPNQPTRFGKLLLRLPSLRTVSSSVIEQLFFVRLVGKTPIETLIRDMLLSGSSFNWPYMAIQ
NR2E3 ag-1: NR2E3 agonists in two-hybrid cells, primary screen, cell-based, luminescence, CHO-S, Gal4-NCOR/VP16-NR2E3; Photoreceptor-specific nuclear receptor (Homo sapiens), Q9Y5X4; luciferase; inhibition of corepressor binding, % at 3.98 µM; 360,000 tested, 0.35% active; AID 602229, 2012;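 active means inhibition above the mean of all tested compounds plus 3 SD, cut at about 70% in these data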;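 further: higher means lower luciferase signal from less NR2E3 corepressor binding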
SMARCA2 act: SMARCA2 (BRM) function activators, primary screen, cell-based, luminescence, high throughput. MG213 cells, MMTV-luciferase reporter, dexamethasone, overnight. activation, % at 9.1 µM. 370,000 tested, 1% active. AID 652017, 2013; in the data active means activation above about 7.8%
GalR3 antagonist: GalR3 antagonists in HEK293 cells, primary screen, cell-based, fluorescence readout; HEK293 GalR3-CNG cAMP membrane potential fluorescence; galR3 body fused to GalR1 C-terminus; inhibition, % at 3 µM; 360,000 tested, 0.44% active; Galanin receptor type 3 (Homo sapiens), O60755;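 active means inhibition above the screen-wide average plus 3 SD, cut at about 13% in these data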;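 further: forskolin and galanin both at EC90 stimulate the cells; cAMP rise reported by CNG channel membrane potential dye signal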
NR2E3 ag-2: inhibitors of NR2E3-RetCOR corepressor binding, primary screen, NR2E3 agonist project, biochemical, TR-FRET, GST-NR2E3, biotin-RetCOR | inhibition of corepressor binding, % at 4.78 µM | 320,000 tested, 0.12% active | Photoreceptor-specific nuclear receptor (Homo sapiens), Q9Y5X4 | 1536-well;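 active means percent inhibition above the cutoff of mean plus 3 SD of all tested compounds, set per screening campaign, cut at about 20% in these data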
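System: GST-tagged NR2E3 plus biotinylated RetCOR corepressor; Amount: 1.35 nM GST-tagged NR2E3 final; Dosing: single nominal compound dose of 4.8 µM; Schedule: 5 h incubation at 4 °C; Technique: TR-FRET with europium anti-GST and streptavidin-D2, 340 nm excitation; Controls: biotin wells as high control, 0.6% DMSO wells as low control.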
SMARCA2 conf: SMARCA2 (BRM) function activators, confirmation, cell-based, luminescence, triplicate. shares compounds with SMARCA2 act. MG213 cells, MMTV-luciferase with dexamethasone, overnight; MG213 cells expressing E1A, Rb sequestered; DMSO wells 0%, reference activator 100%. activation, % at 9.1 µM. 3,500 tested, 30% active;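 active means activation above its plate's cutoff, the mean activation of tested wells plus 3 SD, cut at about 7.9% in these data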
GAL4-VP16 Luc: GAL4-VP16 luciferase reporter activation, counter-screen for SMARCA2 (BRM) activator project, cell-based, pG5luc, luminescence, high throughput; activation, % at 9.1 µM; AID 686939, 2013; 3,500 tested, 41% active; HEK293 GAL4-VP16 pG5luc reporter; scaled: DMSO wells 0%, SAHA wells 100%; shares compounds with SMARCA2 act;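 active means activation above the solvent-only control well mean plus 3 SD, averaged across control plates, cut at about 5.2% in these data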
Numbers stand for hits; 0 = inactive; - = no result shown.

SMILES	NR2F2 inh	NR2E3 ag-1	SMARCA2 act	GalR3 antagonist	NR2E3 ag-2	SMARCA2 conf	GAL4-VP16 Luc
CCOC(=O)c1c(NC(=O)C(NCCN(C)C)c2ccccc2)sc2c1CCCC2 (stereo not drawn)	0	0	12.8	0	0	0	0
COC(=O)Nc1ccc2ncn(C)c(=O)c2c1	0	0	9.9	0	0	0	0
O=C(Nc1ccc(N2CCOCC2)cc1)c1ccc([N+](=O)[O-])o1	0	0	15	0	0	18	7.3
CCOC(=O)c1cnc(SCC(=O)c2ccccc2)nc1N	0	0	14.1	0	0	13.5	9.0
O=C(Oc1c(CN2CCOCC2)cc(Cl)c2cccnc12)c1ccccc1Br	0	0	8.7	0	0	24	0
O=C1CNC(=S)N1c1nc2ccccc2s1	0	0	28.1	0	0	10.3	0
COC1CC(C)C(OC)c2cc(O)cc(c2O)NC(=O)C(C)=CC=CC(C)C(OC(N)=O)C(C)=CC(C)C1OC (stereo not drawn)	0	0	0	0	-	-	-
C[C@H](NC(=O)OCc1ccccc1)P(=O)(O)O	0	-	0	-	-	-	-
N=c1ccn(Cc2ccc(Cl)cc2)cc1	0	0	0	0	0	-	-
CCCOc1ccc(Cl)cc1CN1CCOCC1	0	0	0	0	0	-	-
CCOc1ccc(C(=O)Nc2nc(C)c(C(=O)OC)s2)cc1	0	0	8.8	0	0	8.7	12
COc1cccc(NC(=O)Nc2nc3ncccn3c2-c2ccc(F)c(F)c2)c1	0	-	0	-	-	-	-
N#C/C(=C\c1ccc(OC(=O)c2cccs2)cc1)c1nc2ccccc2[nH]1	0	0	13	0	0	8.5	6.2
CSCCNC(=O)c1ccc(OC2CCN(CCc3ccccc3)CC2)cc1	0	0	8.0	0	0	0	0
Cc1ccc(NS(=O)(=O)c2ccc(NC(=O)c3cccs3)cc2)c(C)c1	0	0	0	0	0	-	-
O=C(Nc1nnc(-c2cccnc2)s1)c1cccs1	0	0	0	0	0	-	-
Cc1csc(C(=O)NN)c1N(C)C	0	0	9.1	0	0	0	0
O=C(NN=C1CCCC1)c1cccc(O)c1	0	0	8.9	0	0	0	0
Cc1ccc(NC(=O)c2ccccc2)s1	0	0	0	0	0	-	-
COc1ccc(NC(=S)N(CCc2c(C)[nH]c3ccccc23)Cc2cccnc2)cc1	0	0	9.1	0	0	0	0
OCCCN=c1cc(-c2ccccc2)oc2ccc(Cl)cc12	0	0	12.4	0	0	37.1	6.3
CCCC/C=C1/[C@@H](CC)N(Cc2ccc(OC)cc2OC)C2=N[C@H](c3ccccc3)CC(=O)N21	0	-	-	-	-	-	-
O=C(O)Cn1cc(/C=c2/sc3nc4ccccc4n3c2=O)c2ccccc21	0	0	10.3	0	0	0	8.8
CC(=O)c1cccc(OCc2cc(C(=O)N3CCSCC3)no2)c1	0	0	0	0	0	-	-
S=C(N=Nc1ccccc1)NNc1ccccc1	0	0	10	-	0	14	7.7
CCSc1nnc(-c2ccco2)n1C	0	-	0	-	-	-	-
CN(CCCNC(=O)c1cc2c(Cl)nc3ccccc3c2s1)Cc1ccccc1	0	0	0	0	0	-	-
